The record followed here is ChEMBL document CHEMBL1152541, “Staurosporine tethered peptide ligands that target cAMP-dependent protein kinase (PKA): optimization and selectivity profiling” (Bioorg Med Chem, 2009).

Assay [1] concerns the target Cyclin-dependent kinase 9 (Homo sapiens) (UniProt P50750). The assay can be described thus: Binding affinity to human CDK9 at 500 nM by cell-based competition binding assay relative to control in presence of DTT. In outline: (§1)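 Commercial (Ambit) competitive kinase-binding panel of 90 kinases measured the binding profile. Run under reducing conditions of 7.5 mM DTT. Binding is expressed relative to control.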

For assay [2], the target named is Cyclin-dependent kinase 2 (Homo sapiens) (UniProt P24941). Put plainly: Ratio of compound to staurosporine binding affinity to human CDK2 in presence of DTT.
The nature of assay [3]: Ratio of compound IC50 to bivalent ligand 1 IC50 for PKA.
Assay [4] concerns the target Ribosomal protein S6 kinase alpha-3 (Homo sapiens) (UniProt P51812). Put plainly: Binding affinity to human RPS6KA3 kinase domain 1 at 500 nM by cell-based competition binding assay relative to control in presence of DTT.
For assay [5], the target named is Serine/threonine-protein kinase B-raf (Homo sapiens) (UniProt P15056). Put plainly: Binding affinity to human BRAF at 200 nM by cell-based competition binding assay relative to control in presence of DTT. In outline: (§2)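 Kinase binding profiling ran on a commercial (Ambit) competitive binding screen against a panel of 90 kinases. The screen used reducing conditions with 7.5 mM DTT. To withstand the DTT, the bivalent ligand was tested as its amide isostere, with the disulfide replaced. A staurosporine derivative carrying a 3 β-alanine linker was run as the reference compound.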

Assay [6] addresses T1, TGF-beta receptor type-1 (Homo sapiens) (UniProt P36897).
T1 sequence (whole entry): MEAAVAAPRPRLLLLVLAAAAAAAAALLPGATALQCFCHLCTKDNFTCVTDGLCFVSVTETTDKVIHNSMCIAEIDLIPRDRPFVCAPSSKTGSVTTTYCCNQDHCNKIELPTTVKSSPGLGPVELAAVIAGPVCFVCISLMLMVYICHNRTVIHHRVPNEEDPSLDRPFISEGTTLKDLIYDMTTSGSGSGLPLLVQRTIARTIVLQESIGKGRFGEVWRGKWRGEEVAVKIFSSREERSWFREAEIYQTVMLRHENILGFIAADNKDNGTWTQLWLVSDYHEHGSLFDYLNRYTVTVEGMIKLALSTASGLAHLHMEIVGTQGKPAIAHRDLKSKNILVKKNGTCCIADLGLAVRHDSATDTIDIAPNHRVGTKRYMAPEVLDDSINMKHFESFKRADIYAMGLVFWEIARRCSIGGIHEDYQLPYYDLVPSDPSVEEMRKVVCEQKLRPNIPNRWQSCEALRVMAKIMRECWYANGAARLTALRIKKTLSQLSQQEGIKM
The assay can be described thus: Binding affinity to human TGFBR1 at 200 nM by cell-based competition binding assay relative to control in presence of DTT.

For assay [7], the target named is MAP/microtubule affinity-regulating kinase 3 (Homo sapiens) (UniProt P27448). Put plainly: Binding affinity to human MARK3 at 200 nM by cell-based competition binding assay relative to control in presence of DTT. In outline:
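Competition binding screen (Ambit) across a panel of 90 kinases, scoring test ligand displacement of each kinase's binding relative to control. The screen ran under reducing conditions with 7.5 mM DTT.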

Assay [8] deals with ALK tyrosine kinase receptor (Homo sapiens) (UniProt Q9UM73). Put plainly: Binding affinity to human ALK at 200 nM by cell-based competition binding assay relative to control in presence of DTT. In outline: as §2
Assay [9] has as its target T2, Serine/threonine-protein kinase PLK4 (Homo sapiens) (UniProt O00444).
T2 sequence (whole entry): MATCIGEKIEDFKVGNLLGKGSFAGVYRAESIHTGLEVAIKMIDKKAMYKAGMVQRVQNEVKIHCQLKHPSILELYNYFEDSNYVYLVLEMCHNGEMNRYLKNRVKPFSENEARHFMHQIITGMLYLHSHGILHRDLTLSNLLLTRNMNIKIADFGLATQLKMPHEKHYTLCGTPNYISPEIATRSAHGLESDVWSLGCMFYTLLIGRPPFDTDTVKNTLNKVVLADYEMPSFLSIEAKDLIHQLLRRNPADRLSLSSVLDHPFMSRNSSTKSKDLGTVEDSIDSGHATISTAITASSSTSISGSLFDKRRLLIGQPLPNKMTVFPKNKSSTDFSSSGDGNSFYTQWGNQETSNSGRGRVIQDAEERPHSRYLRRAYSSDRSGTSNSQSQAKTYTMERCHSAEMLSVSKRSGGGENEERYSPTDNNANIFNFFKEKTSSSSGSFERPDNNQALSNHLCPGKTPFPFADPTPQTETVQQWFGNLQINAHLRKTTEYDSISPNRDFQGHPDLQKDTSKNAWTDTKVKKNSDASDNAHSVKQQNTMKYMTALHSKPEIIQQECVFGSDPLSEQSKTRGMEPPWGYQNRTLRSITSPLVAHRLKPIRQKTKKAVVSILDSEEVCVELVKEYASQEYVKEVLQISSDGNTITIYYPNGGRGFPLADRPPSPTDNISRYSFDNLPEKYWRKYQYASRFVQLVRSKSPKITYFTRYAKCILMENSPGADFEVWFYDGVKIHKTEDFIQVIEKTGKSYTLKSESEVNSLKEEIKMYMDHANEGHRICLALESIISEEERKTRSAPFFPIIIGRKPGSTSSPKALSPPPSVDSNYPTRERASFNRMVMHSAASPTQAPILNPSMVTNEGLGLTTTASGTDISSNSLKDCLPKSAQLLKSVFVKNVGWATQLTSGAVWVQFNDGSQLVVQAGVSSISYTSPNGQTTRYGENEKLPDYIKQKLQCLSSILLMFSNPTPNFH
The assay can be described thus: Binding affinity to human PLK4 at 200 nM by cell-based competition binding assay relative to control in presence of DTT.

In assay [10] the target is Mitogen-activated protein kinase 14 (Homo sapiens) (UniProt Q16539). The assay can be described thus: Binding affinity to human p38alpha at 200 nM by cell-based competition binding assay relative to control in presence of DTT.
Assay [11] shares this target. Put plainly: Binding affinity to human p38alpha at 50 nM by cell-based competition binding assay relative to control in presence of DTT.
Assay [12] has as its target Serine/threonine-protein kinase pim-2 (Homo sapiens) (UniProt Q9P1W9). The assay can be described thus: Binding affinity to human PIM2 at 50 nM by cell-based competition binding assay relative to control in presence of DTT.
For assay [13], the system named is Epidermal growth factor receptor (Homo sapiens), P00533 [L858R]. Put plainly: Binding affinity to human EGFR L858R mutant at 50 nM by cell-based competition binding assay relative to control in presence of DTT. In outline: as §1
Assay [14] concerns the target Dual specificity tyrosine-phosphorylation-regulated kinase 1B (Homo sapiens) (UniProt Q9Y463). The assay can be described thus: Binding affinity to human DYRK1B at 50 nM by cell-based competition binding assay relative to control in presence of DTT. In outline:
as §1

*1 amine or outer side, *2 acyl side, *3 side chain or, on linkers, in order; H or OH if unused. Where a SMILES comes first, the peptide text is derived from it. Bridges are numbered along the chain shown (N, C = ends). [ ]: non-standard residue; d: D form. The star is where a group is joined. Staurosporine = CO[C@@H]1[C@H](N(C)*)C[C@H]2O[C@]1(C)n1c3ccccc3c3c4c(c5c6ccccc6n2c5c31)C(=O)NC4; Suc = O=C(CCC(=O)[*:2])[*:1]; Dap = NC[C@H](N)C(=O)O; βAla = NCCC(=O)O Bounds are passed on as bounds.

Mitogen-activated protein kinase 14 (Homo sapiens), sequence (Q16539 whole entry): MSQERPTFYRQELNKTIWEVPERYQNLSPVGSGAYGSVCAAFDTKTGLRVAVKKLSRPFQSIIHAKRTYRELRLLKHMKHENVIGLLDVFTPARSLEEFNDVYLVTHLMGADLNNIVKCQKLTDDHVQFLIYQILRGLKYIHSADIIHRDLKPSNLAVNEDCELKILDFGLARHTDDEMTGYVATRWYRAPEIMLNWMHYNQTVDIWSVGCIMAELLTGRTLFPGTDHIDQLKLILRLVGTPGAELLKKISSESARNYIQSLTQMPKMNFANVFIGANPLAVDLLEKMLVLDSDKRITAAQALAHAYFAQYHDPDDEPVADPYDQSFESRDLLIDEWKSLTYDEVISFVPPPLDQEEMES
Serine/threonine-protein kinase B-raf (Homo sapiens), sequence (P15056 whole entry): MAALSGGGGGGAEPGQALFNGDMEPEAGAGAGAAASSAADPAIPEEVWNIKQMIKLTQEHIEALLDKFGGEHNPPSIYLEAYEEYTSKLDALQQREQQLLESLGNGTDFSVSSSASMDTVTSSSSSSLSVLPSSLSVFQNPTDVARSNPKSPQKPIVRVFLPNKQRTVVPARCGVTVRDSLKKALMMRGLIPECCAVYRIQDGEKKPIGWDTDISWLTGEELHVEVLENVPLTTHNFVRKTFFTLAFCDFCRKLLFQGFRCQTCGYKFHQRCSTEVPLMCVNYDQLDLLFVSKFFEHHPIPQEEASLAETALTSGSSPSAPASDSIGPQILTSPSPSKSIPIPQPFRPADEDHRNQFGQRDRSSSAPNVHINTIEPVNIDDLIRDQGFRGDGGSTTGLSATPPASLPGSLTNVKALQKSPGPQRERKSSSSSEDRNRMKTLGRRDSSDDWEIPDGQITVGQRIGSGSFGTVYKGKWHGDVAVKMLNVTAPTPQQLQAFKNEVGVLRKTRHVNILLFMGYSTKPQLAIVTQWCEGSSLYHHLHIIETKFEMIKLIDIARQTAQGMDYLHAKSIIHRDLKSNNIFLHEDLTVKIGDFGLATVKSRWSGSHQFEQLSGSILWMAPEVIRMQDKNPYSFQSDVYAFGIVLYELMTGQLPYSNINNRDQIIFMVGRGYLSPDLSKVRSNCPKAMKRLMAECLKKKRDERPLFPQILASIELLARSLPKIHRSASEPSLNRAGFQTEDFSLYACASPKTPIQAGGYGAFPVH
MAP/microtubule affinity-regulating kinase 3 (Homo sapiens), sequence (P27448 whole entry, looked up): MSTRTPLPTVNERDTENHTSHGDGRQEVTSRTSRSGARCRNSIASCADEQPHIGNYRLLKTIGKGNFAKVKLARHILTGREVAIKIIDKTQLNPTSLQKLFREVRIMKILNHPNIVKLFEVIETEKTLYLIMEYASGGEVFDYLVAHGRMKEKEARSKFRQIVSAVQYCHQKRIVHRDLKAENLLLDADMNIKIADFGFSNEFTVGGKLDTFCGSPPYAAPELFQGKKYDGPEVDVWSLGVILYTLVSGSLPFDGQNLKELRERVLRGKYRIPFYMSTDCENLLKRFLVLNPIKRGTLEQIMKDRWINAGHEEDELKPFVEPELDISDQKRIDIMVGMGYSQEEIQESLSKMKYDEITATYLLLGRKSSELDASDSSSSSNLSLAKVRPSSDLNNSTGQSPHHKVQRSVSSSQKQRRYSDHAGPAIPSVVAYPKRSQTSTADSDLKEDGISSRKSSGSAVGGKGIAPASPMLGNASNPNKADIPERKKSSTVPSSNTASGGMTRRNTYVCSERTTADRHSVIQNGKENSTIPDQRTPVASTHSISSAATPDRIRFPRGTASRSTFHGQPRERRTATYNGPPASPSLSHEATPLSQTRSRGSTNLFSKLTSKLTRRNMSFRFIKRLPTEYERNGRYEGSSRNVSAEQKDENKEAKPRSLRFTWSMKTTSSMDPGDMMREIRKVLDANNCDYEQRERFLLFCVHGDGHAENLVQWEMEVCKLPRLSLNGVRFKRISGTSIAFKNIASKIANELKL
Dual specificity tyrosine-phosphorylation-regulated kinase 1B (Homo sapiens), sequence (Q9Y463 whole entry, looked up): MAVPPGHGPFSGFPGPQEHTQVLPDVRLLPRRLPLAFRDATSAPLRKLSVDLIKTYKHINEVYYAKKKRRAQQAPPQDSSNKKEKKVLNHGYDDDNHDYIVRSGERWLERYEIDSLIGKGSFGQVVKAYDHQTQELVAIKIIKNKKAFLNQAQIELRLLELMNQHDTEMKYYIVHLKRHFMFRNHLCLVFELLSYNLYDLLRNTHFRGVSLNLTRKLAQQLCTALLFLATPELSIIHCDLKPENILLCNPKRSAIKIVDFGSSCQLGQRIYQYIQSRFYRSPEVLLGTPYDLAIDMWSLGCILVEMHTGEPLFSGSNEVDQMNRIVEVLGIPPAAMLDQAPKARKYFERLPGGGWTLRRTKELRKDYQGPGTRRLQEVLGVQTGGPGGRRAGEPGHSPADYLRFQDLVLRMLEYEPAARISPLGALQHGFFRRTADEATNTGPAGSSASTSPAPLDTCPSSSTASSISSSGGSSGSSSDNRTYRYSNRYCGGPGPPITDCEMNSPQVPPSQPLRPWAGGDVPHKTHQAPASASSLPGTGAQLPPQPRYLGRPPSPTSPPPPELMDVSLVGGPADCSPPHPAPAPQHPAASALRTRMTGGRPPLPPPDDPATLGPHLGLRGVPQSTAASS
Serine/threonine-protein kinase pim-2 (Homo sapiens), sequence (Q9P1W9 whole entry, looked up): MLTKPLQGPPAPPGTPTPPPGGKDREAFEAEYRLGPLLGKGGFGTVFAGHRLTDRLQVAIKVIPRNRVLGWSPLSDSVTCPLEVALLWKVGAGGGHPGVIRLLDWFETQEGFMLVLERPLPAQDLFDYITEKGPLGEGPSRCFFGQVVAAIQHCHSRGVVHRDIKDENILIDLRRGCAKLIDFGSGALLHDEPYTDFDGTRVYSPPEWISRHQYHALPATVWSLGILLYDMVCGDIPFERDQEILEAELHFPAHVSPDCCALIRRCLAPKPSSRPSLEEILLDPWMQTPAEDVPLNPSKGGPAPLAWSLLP
Ribosomal protein S6 kinase alpha-3 (Homo sapiens), sequence (P51812 whole entry, the tested form may be a part): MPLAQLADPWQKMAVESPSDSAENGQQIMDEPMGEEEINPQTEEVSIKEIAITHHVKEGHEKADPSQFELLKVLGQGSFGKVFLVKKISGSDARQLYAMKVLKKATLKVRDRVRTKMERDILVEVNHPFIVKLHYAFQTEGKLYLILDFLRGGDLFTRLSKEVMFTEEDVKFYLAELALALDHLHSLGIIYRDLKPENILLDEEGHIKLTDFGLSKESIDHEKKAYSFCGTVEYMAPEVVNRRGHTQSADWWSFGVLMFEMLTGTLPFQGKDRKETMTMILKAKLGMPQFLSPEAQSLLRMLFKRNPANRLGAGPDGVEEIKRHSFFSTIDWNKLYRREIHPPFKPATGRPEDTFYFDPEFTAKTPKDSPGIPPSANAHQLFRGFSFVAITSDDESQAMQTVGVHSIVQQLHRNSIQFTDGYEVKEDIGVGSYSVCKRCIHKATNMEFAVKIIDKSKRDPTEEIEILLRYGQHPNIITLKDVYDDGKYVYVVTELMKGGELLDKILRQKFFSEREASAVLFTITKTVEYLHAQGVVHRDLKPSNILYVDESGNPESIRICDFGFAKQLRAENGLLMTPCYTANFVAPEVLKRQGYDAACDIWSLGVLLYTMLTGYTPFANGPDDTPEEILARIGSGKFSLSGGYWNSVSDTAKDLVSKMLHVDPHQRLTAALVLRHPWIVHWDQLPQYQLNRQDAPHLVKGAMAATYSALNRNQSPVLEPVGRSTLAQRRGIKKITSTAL
Cyclin-dependent kinase 9 (Homo sapiens), sequence (P50750 whole entry): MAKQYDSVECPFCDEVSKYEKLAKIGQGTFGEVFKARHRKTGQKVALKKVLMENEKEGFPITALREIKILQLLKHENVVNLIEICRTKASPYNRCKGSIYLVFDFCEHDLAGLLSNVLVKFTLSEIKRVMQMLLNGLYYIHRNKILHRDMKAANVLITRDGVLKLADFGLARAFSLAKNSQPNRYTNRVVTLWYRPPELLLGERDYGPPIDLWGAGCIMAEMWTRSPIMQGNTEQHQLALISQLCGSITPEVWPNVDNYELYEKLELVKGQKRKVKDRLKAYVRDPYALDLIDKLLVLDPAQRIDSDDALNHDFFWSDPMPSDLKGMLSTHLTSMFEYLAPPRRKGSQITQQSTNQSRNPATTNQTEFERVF

For the compound `CO[C@@H]1[C@H](N(C)C(=O)CCC(=O)NCCC(=O)NCCC(=O)NCCC(N)=O)C[C@H]2O[C@]1(C)n1c3ccccc3c3c4c(c5c6ccccc6n2c5c31)C(=O)NC4`, the Activity was 92% in [1] and 44% in assay [4]. In assay [2], the Selectivity ratio amounted to 50. Besides, the Ratio IC50 in [3] is above 60.

For `CO[C@@H]1[C@H](N(C)C(=O)CCC(=O)NCCC(=O)NCCC(=O)NCCC(=O)NCCC(=O)NCCC(=O)NCCC(=O)NCCC(=O)N[C@H]2CSSC[C@@H](C(=O)NCC(N)=O)NC(=O)CNC(=O)[C@H](Cc3ccccc3)NC(=O)[C@H](C(C)C)NC(=O)[C@H](CCCNC(=N)N)NC(=O)[C@H](Cc3ccccc3)NC(=O)[C@H](C(C)C)NC2=O)C[C@H]2O[C@]1(C)n1c3ccccc3c3c4c(c5c6ccccc6n2c5c31)C(=O)NC4` ({Staurosporine-Suc-βAla-βAla-βAla-βAla-βAla-βAla-βAla}-CVFRVFGCG-NH2; disulfide 1-8), the Activity was 100% in assay [5]; 100% in assay [6]; 18% in [7]; 60% in [8]; 4.9% in assay [9]; 89% in [10].

On to `CO[C@@H]1[C@H](N(C)C(=O)CCC(=O)NCCC(=O)NCCC(=O)NCCC(=O)NCCC(=O)NCCC(=O)NCCC(=O)NCCC(=O)N[C@H]2CNC(=O)C[C@@H](C(N)=O)NC(=O)CNC(=O)[C@H](Cc3ccccc3)NC(=O)[C@H](C(C)C)NC(=O)[C@H](CCCNC(=N)N)NC(=O)[C@H](Cc3ccccc3)NC(=O)[C@H](C(C)C)NC2=O)C[C@H]2O[C@]1(C)n1c3ccccc3c3c4c(c5c6ccccc6n2c5c31)C(=O)NC4` ({Staurosporine-Suc-βAla-βAla-βAla-βAla-βAla-βAla-βAla}-[Dap]VFRVFGD-NH2; lactam 1-8), for which the Activity in [11] turned out to be 95%; in assay [12], 100%; in assay [13] it was 100%; in [14] it was 79%.
